Results reported in ChEMBL document CHEMBL3351398, “Discovery of a Potent and Selective DGAT1 Inhibitor with a Piperidinyl-oxy-cyclohexanecarboxylic Acid Moiety” (ACS Med Chem Lett, 2014).
Calls of active or inactive are those of the source. The rule behind the calls is not given here.

Experiments:
[1] = biological target: T1, Sterol O-acyltransferase 1 (Homo sapiens) (UniProt P35610); assay: Inhibition of human ACAT1 at 10 uM
T1 sequence (whole entry): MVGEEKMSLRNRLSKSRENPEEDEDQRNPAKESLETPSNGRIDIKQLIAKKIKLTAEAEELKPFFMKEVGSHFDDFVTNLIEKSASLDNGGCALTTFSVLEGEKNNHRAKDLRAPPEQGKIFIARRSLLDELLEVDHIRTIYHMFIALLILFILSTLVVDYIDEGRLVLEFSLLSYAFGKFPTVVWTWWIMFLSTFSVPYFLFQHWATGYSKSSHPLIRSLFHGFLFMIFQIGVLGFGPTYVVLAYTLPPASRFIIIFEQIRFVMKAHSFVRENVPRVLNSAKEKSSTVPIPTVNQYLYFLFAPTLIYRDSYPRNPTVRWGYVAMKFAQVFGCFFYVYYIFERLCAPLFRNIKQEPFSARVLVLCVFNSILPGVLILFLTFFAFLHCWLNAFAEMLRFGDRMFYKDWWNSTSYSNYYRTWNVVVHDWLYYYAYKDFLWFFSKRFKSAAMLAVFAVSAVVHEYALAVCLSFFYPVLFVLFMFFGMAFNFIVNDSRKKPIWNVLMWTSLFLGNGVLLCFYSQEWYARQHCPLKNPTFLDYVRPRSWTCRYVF
Summary of the method: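 Human ACAT1 inhibition was tested at a single concentration of 10 μM. The value is reported as percent inhibition.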

Mus musculus [2] = assay: Reduction in cumulative body weight gain in wild type mouse at 10 mg/kg, po dosed daily for 6 days measured starting from day 3; type: functional, organism-based; parameters: dose 10 mg/kg
Summary of the method: (§1)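 Wild-type and DGAT1 knockout mice were dosed daily at 10 mpk for six days. Cumulative body weight gain and food intake were compared with vehicle-treated groups.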

Mus musculus [3] = assay: Reduction in food intake in DGAT1 knockout mouse at 10 mg/kg, po dosed daily for 6 days; type: functional, organism-based; parameters: dose 10 mg/kg
Summary of the method: (§2)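 Wild-type and DGAT1 knockout mice were dosed daily at 10 mpk for six days. Cumulative body weight gain and food intake were compared with vehicle-treated groups of the same genotype.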

Mus musculus [4] = assay: Reduction in cumulative body weight gain in DGAT1 knockout mouse at 10 mg/kg, po dosed daily for 6 days; type: functional, organism-based; parameters: dose 10 mg/kg; summary of the method: as §1
Mus musculus [5] = assay: Reduction in food intake in wild type mouse at 10 mg/kg, po dosed daily for 6 days measured starting from day 3; type: functional, organism-based; parameters: dose 10 mg/kg; summary of the method: as §2
Homo sapiens [6] = species on record: Homo sapiens; assay: Selectivity index, ratio of Ki for human A2A receptor to KI IC50 for human DGAT1
[7] = biological target: T2, Diacylglycerol O-acyltransferase 1 (Mus musculus, UniProt Q9Z2A7); assay: Inhibition of mouse DGAT1
T2 sequence (Q9Z2A7 whole entry): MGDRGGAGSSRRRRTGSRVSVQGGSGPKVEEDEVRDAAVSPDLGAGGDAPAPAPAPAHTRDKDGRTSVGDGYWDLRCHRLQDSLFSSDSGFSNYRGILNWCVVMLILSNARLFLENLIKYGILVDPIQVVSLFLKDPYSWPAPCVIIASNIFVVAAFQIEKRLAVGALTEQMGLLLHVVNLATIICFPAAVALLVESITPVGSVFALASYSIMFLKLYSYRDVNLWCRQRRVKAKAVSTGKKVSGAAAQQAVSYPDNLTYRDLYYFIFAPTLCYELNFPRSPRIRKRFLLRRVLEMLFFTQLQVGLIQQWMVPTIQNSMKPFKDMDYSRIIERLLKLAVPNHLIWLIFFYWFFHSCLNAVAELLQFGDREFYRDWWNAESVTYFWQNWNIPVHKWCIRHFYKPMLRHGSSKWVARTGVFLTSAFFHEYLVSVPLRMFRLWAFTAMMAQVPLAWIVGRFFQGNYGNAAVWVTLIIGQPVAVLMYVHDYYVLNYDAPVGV

[8] = biological target: T3, Sterol O-acyltransferase 1 (Homo sapiens, UniProt P35610); assay: Inhibition of human ACAT1
T3 sequence (P35610 whole entry): T1 sequence (whole entry)

[9] = biological target: Voltage-gated inwardly rectifying potassium channel KCNH2 (Homo sapiens, UniProt Q12809); assay: Displacement of radiolabeled MK499 from human ERG
Sequence of Voltage-gated inwardly rectifying potassium channel KCNH2 (Q12809 whole entry): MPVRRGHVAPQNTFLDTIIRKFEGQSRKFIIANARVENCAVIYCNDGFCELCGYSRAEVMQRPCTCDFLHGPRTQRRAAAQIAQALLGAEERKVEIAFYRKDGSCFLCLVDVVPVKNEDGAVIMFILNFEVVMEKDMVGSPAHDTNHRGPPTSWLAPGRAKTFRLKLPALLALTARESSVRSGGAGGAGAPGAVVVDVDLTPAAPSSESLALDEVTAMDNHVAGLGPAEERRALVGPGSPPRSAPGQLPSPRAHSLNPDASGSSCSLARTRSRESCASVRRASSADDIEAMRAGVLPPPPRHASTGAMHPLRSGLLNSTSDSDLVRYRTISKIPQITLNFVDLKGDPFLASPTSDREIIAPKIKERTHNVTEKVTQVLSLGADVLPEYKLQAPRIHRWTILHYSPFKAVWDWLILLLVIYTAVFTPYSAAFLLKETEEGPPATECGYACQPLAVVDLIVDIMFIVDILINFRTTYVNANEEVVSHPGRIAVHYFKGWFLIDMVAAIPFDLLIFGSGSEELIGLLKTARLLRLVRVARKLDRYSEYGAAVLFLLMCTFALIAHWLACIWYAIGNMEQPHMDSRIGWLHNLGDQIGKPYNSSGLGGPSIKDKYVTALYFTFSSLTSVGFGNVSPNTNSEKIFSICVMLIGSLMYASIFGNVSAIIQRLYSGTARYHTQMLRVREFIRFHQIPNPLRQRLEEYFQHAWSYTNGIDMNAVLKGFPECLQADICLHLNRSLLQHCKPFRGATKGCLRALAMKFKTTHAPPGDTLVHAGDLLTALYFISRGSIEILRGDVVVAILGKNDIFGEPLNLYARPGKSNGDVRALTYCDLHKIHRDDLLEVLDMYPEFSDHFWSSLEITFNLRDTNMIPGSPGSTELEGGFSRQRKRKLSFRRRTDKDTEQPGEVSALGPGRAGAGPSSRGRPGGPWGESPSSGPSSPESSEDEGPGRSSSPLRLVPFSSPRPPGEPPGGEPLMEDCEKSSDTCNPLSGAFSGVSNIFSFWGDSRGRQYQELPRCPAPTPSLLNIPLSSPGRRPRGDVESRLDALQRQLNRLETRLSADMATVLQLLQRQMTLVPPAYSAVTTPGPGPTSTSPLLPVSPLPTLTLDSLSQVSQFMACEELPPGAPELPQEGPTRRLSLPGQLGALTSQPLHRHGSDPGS
Summary of the method: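 hERG off-target activity was measured in a competitive binding assay against radiolabeled MK-499. The value is reported as Ki.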

Adenosine receptor A2a = Adenosine receptor A2a (Homo sapiens, UniProt P29274); assay: Binding affinity to human A2A receptor
Sequence of Adenosine receptor A2a (P29274 whole entry): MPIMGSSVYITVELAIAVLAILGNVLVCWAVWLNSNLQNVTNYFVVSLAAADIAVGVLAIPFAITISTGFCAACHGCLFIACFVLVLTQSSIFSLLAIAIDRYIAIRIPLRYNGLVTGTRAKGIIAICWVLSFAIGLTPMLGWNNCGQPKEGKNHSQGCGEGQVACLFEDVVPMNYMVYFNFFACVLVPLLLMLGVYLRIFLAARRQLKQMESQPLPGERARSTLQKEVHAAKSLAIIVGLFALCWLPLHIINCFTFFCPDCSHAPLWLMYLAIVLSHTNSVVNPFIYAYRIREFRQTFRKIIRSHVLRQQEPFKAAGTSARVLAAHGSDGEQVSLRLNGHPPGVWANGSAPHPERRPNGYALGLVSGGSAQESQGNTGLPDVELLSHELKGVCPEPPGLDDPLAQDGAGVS
Summary of the method: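 Recombinant human A2A receptor was tested in an in-house radioligand competition binding assay. The value is reported as Ki.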

Mus musculus [10] = assay: Inhibition of plasma triglyceride accumulation in mouse at 10 mg/kg, po dosed 2 hrs before lipid challenge and measured at 18 hrs by lipid tolerance test; type: functional
Summary of the method: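 Mouse lipid tolerance test measuring plasma triglyceride excursion. Dosing was 10 mpk oral, with triglyceride reduction read at 18 h.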

[11] = biological target: T4, Diacylglycerol O-acyltransferase 1 (Homo sapiens, UniProt O75907); assay: Inhibition of human DGAT1
T4 sequence (O75907 whole entry): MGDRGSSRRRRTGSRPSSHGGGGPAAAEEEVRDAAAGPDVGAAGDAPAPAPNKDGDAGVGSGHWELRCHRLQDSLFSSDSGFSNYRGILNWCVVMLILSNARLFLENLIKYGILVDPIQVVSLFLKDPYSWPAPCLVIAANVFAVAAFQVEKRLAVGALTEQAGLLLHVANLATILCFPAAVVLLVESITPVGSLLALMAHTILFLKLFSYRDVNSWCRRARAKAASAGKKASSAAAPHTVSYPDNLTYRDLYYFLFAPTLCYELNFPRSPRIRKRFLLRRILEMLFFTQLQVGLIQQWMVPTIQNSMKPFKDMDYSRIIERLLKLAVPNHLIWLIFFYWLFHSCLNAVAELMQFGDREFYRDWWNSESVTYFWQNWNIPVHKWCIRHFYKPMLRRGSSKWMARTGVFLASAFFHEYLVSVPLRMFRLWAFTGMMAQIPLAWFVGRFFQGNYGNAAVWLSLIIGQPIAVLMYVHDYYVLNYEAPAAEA

Rattus norvegicus = assay: Inhibition of plasma triglyceride accumulation in Sprague-Dawley rat at 10 mg/kg, po dosed 2 hrs before lipid challenge and measured at 18 hrs by lipid tolerance test; type: functional
Homo sapiens [12] = assay: Reduction in fasting triglyceride levels in familial chylomicronemia syndrome patient at 20 mg dosed daily; type: functional
[13] = Solubility in PBS buffer at pH 7; type: physicochemical
Summary of the method: (§3)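 High-throughput solubility test in PBS buffer at pH 2 and at pH 7. Free form and salt forms (TFA, formate, ammonium) were tested separately.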

[14] = Solubility in PBS buffer at pH 2; type: physicochemical; summary of the method: as §3

Compound	inhibition [1] [%]	Selectivity ratio (Homo sapiens [6])	IC50 [7] [µM]	IC50 [8] [µM]	Ki [9] [µM]	Ki (Adenosine receptor A2a) [µM]	inhibition in vivo at 10 mg/kg (Mus musculus [10]) [%]	IC50 [11] [µM]	further results
O=C(O)[C@H]1CC[C@H](OC2CCN(c3ccc(-c4nc5cc(C(F)(F)F)ccc5[nH]4)cn3)CC2)CC1	23	> 1000							Activity (Mus musculus [2]): Active; Activity (Mus musculus [3]): inactive; Activity (Mus musculus [4]): inactive; Activity (Mus musculus [5]): Active
O=C(O)[C@H]1CC[C@H](OC2CCN(c3ccc(-c4nc5cc(F)ccc5[nH]4)cn3)CC2)CC1	5		0.11	> 10	> 60	9.7			
O=C(O)[C@H]1CC[C@@H](OC2CCN(c3ccc(-c4nc5cc(F)ccc5[nH]4)cn3)CC2)CC1	-2	> 1000	0.026	> 10	11	> 10	55	0.0058	
O=C(O)[C@H]1CC[C@@H](OC2CCN(c3ccc(-c4nc5cc(Cl)ccc5[nH]4)cn3)CC2)CC1	13		0.011	> 10	15		52	0.0022	
CC1(C)Oc2ncnc(N)c2N=C1c1ccc([C@H]2CC[C@H](CC(=O)O)CC2)cc1									inhibition in vivo at 10 mg/kg (Rattus norvegicus): 100%
O=C(O)C[C@H]1CC[C@H](c2ccc(-c3ccc(Nc4ccc(C(F)(F)F)nc4)cn3)cc2)CC1 [PRADIGASTAT]									inhibition (INH) (Homo sapiens [12]): 40%
O=C(O)C(F)(F)F.O=C(O)[C@H]1CC[C@H](OC2CCN(c3ccc(-c4nc5cc(C(F)(F)F)ccc5[nH]4)cn3)CC2)CC1									solubility [13]: 151 µM; solubility [14]: 130 µM
O=C(O)[C@H]1CC[C@H](OC2CCN(c3ccc(-c4nc5cc(Cl)ccc5[nH]4)cn3)CC2)CC1	4	> 1000	0.029	> 10	4	3.5	75	0.0029	
O=C(O)[C@H]1CC[C@@H](OC2CCN(c3ccc(-c4nc5cc(C(F)(F)F)ccc5[nH]4)cn3)CC2)CC1	22	> 1000	0.008	> 10	7	8	75	0.0025	
